Calls of active or inactive are those of the source. The rule behind the calls is not given here.
What was measured:
Mus musculus [1] = test: Neurotoxicity in mouse assessed as inability to maintain equilibrium on rotarod at 100 mg/kg, ip after 4 hrs by rotarod test; format: toxicity, organism-based; design: dose 100 mg/kg, route intraperitoneal; details: in vivo
Outline: (§1)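 Drug given ip to mice as a suspension in 0.5% methylcellulose. At the stated time after dosing, each mouse was placed on a 1 inch knurled rod turning at 6 rpm. Neurotoxicity = inability to stay balanced at least 1 min in each of three trials. Scored as animals toxic/animals tested in small groups.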

Mus musculus [2] = test: Anticonvulsant activity in mouse assessed as protection against maximal electric shock-induced seizures at 30 mg/kg, ip after 0.5 hrs; format: functional, organism-based; design: dose 30 mg/kg
Outline: (§2)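 Phase I maximal electroshock screen in mice. Compound given ip as a suspension in 0.5% methylcellulose at 30, 100 or 300 mg/kg, tested at 30 min and 4 h. Small groups (1–8); result is number protected/number tested.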

Mus musculus [3] = test: Anticonvulsant activity in mouse assessed as protection against maximal electric shock-induced seizures at 70 mg/kg, ip after 0.5 hrs; format: functional, organism-based; design: dose 70 mg/kg
Outline: (§3)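 Time-to-peak-effect assay: MES protection read at 0.25–4 h after dosing. Mice ip (60–130 mg/kg), rats po (15 or 30 mg/kg) or ip (30 mg/kg). Groups of 4–8; result is protected/tested.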

Mus musculus [4] = test: Anticonvulsant activity against subcutaneous pentylenetetrazole-induced seizures in mouse at 30 mg/kg, ip after 4 hrs; format: functional, organism-based; design: dose 30 mg/kg
Outline: (§4)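 Phase I screen in mice. Compound given ip as a suspension in 0.5% methylcellulose, read at 30 min and 4 h. Pentylenetetrazole 85 mg/kg in 0.9% NaCl was injected sc into the posterior midline and animals watched ≥30 min. Protection meant no clonic spasm lasting ≥5 s. Groups of 1–8 animals; result is protected/tested.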

Mus musculus [5] = test: Anticonvulsant activity in mouse assessed as protection against maximal electric shock-induced seizures at 60 mg/kg, ip after 0.25 hrs; format: functional, organism-based; design: dose 60 mg/kg; outline: as §3
Mus musculus [6] = test: Anticonvulsant activity in ip dosed mouse assessed as protection against maximal electric shock-induced seizures; format: functional; details: Mus musculus, ip; read-out: ED50
Mus musculus [7] = test: Neurotoxicity in mouse assessed as inability to maintain equilibrium on rotarod at 90 mg/kg, ip after 24 hrs using rotarod test; format: toxicity, organism-based; design: dose 90 mg/kg, route intraperitoneal; details: in vivo; outline: as §1
Rattus norvegicus [8] = test: Neurotoxicity in rat assessed as neurological deficit at 30 mg/kg, po after 1 hr […]; format: toxicity, organism-based; design: dose 30 mg/kg, route oral; details: in vivo
Outline: (§5)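 Rats given the compound, suspended in 0.5% methylcellulose, by the stated route and dose. Neurological deficit was recorded at the listed times as ataxia and loss of placing response and muscle tone. Reported as number of rats showing toxicity/number tested.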

Mus musculus [9] = test: Anticonvulsant activity in mouse assessed as protection against maximal electric shock-induced seizures at 300 mg/kg, ip after 0.5 hrs; format: functional, organism-based; design: dose 300 mg/kg; outline: as §2
Rattus norvegicus [10] = test: Neurotoxicity in rat assessed as neurological deficit at 30 mg/kg, po after 0.5 hrs […]; format: toxicity, organism-based; design: dose 30 mg/kg, route oral; details: in vivo; outline: as §5
Mus musculus [11] = test: Neurotoxicity in mouse assessed as inability to maintain equilibrium on rotarod at 300 mg/kg, ip after 4 hrs by rotarod test; format: toxicity, organism-based; design: dose 300 mg/kg, route intraperitoneal; details: in vivo; outline: as §1
Mus musculus [12] = test: Anticonvulsant activity against subcutaneous pentylenetetrazole-induced seizures in mouse at 300 mg/kg, ip after 4 hrs; format: functional, organism-based; design: dose 300 mg/kg; outline: as §4
Mus musculus [13] = test: Neurotoxicity in mouse assessed as inability to maintain equilibrium on rotarod at 100 mg/kg, ip after 0.5 hrs by rotarod test; format: toxicity, organism-based; design: dose 100 mg/kg, route intraperitoneal; details: in vivo; outline: as §1
Mus musculus [14] = test: Anticonvulsant activity in mouse assessed as protection against maximal electric shock-induced seizures at 70 mg/kg, ip after 2 hrs; format: functional, organism-based; design: dose 70 mg/kg; outline: as §3
Mus musculus [15] = test: Anticonvulsant activity in mouse assessed as protection against maximal electric shock-induced seizures at 90 mg/kg, ip after 1 hr; format: functional, organism-based; design: dose 90 mg/kg; outline: as §3
Mus musculus [16] = test: Anticonvulsant activity against subcutaneous pentylenetetrazole-induced seizures in mouse at 30 mg/kg, ip after 0.5 hrs; format: functional, organism-based; design: dose 30 mg/kg; outline: as §4
Rattus norvegicus [17] = test: Neurotoxicity in rat assessed as neurological deficit at 30 mg/kg, po after 2 hrs […]; format: toxicity, organism-based; design: dose 30 mg/kg, route oral; details: in vivo; outline: as §5
Mus musculus [18] = test: Anticonvulsant activity in mouse assessed as protection against maximal electric shock-induced seizures at 90 mg/kg, ip after 0.25 hrs; format: functional, organism-based; design: dose 90 mg/kg; outline: as §3
Mus musculus [19] = species: Mus musculus; test: Protective index, ratio of TD50 for neurotoxicity in mouse to ED50 for inhibition of maximal electroshock-induced seizures in mouse; format: functional
Mus musculus [20] = test: Anticonvulsant activity in mouse assessed as protection against maximal electric shock-induced seizures at 70 mg/kg, ip after 1 hr; format: functional, organism-based; design: dose 70 mg/kg; outline: as §3
[21] = Neurotoxicity in ip dosed mouse assessed as inability to maintain equilibrium on rotarod by rotarod test; format: toxicity, organism-based; details: in vivo
Outline: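 Mice dosed ip with a suspension in 0.5% methylcellulose, then placed on a 1 inch knurled plastic rod rotating at 6 rpm. Toxicity = failure to keep equilibrium for at least 1 min in each of three trials.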

Rattus norvegicus [22] = test: Neurotoxicity in rat assessed as neurological deficit at 30 mg/kg, po after 4 hrs by rotarod test; format: toxicity, organism-based; design: dose 30 mg/kg, route oral; details: in vivo; outline: as §5
Mus musculus [23] = test: Anticonvulsant activity against subcutaneous pentylenetetrazole-induced seizures in mouse at 100 mg/kg, ip after 4 hrs; format: functional, organism-based; design: dose 100 mg/kg; outline: as §4
Mus musculus [24] = test: Neurotoxicity in mouse assessed as inability to maintain equilibrium on rotarod at 30 mg/kg, ip after 4 hrs by rotarod test; format: toxicity, organism-based; design: dose 30 mg/kg, route intraperitoneal; details: in vivo; outline: as §1
Mus musculus [25] = test: Neurotoxicity in mouse assessed as inability to maintain equilibrium on rotarod at 30 mg/kg, ip after 0.5 hrs by rotarod test; format: toxicity, organism-based; design: dose 30 mg/kg, route intraperitoneal; details: in vivo; outline: as §1
Mus musculus [26] = test: Anticonvulsant activity against subcutaneous pentylenetetrazole-induced seizures in mouse at 300 mg/kg, ip after 0.5 hrs; format: functional, organism-based; design: dose 300 mg/kg; outline: as §4
Mus musculus [27] = test: Anticonvulsant activity in mouse assessed as protection against maximal electric shock-induced seizures at 30 mg/kg, ip after 4 hrs; format: functional, organism-based; design: dose 30 mg/kg; outline: as §2
Mus musculus [28] = test: Neurotoxicity in mouse assessed as inability to maintain equilibrium on rotarod at 300 mg/kg, ip after 0.5 hrs by rotarod test; format: toxicity, organism-based; design: dose 300 mg/kg, route intraperitoneal; details: in vivo; outline: as §1
Mus musculus [29] = test: Anticonvulsant activity in mouse assessed as protection against maximal electric shock-induced seizures at 90 mg/kg, ip after 4 hrs; format: functional, organism-based; design: dose 90 mg/kg; outline: as §3
Mus musculus [30] = test: Anticonvulsant activity in mouse assessed as protection against maximal electric shock-induced seizures at 300 mg/kg, ip after 4 hrs; format: functional, organism-based; design: dose 300 mg/kg; outline: as §2
Mus musculus [31] = test: Anticonvulsant activity in mouse assessed as protection against maximal electric shock-induced seizures at 90 mg/kg, ip after 0.5 hrs; format: functional, organism-based; design: dose 90 mg/kg; outline: as §3
Rattus norvegicus [32] = test: Neurotoxicity in rat assessed as neurological deficit at 30 mg/kg, po after 0.25 hrs […]; format: toxicity, organism-based; design: dose 30 mg/kg, route oral; details: in vivo; outline: as §5
Mus musculus [33] = test: Anticonvulsant activity in mouse assessed as protection against maximal electric shock-induced seizures at 100 mg/kg, ip after 4 hrs; format: functional, organism-based; design: dose 100 mg/kg; outline: as §2
Mus musculus [34] = test: Anticonvulsant activity in ip dosed mouse assessed as time to show peak effect of protection against maximal electric shock-induced seizures; format: functional; outline: as §3

Compound: Cc1cccc(C)c1OCC(=O)N[C@H]1CCCC[C@@H]1O.O=C(O)C(O)C(O)C(=O)O
- Activity (Mus musculus [1]): Non-toxic
- Activity (Mus musculus [2]): inactive
- Activity (Mus musculus [3]): inactive
- Activity (Mus musculus [4]): inactive
- Activity (Mus musculus [5]): Active
- ED50 (Mus musculus [6]): 35.5 mg/kg
- Activity (Mus musculus [7]): Non-toxic
- Activity (Rattus norvegicus [8]): Non-toxic
- Activity (Mus musculus [9]): Active
- Activity (Rattus norvegicus [10]): Non-toxic
- Activity (Mus musculus [11]): Non-toxic
- Activity (Mus musculus [12]): inactive
- Activity (Mus musculus [13]): Non-toxic
- Activity (Mus musculus [14]): inactive
- Activity (Mus musculus [15]): inactive
- Activity (Mus musculus [16]): inactive
- Activity (Rattus norvegicus [17]): Non-toxic
- Activity (Mus musculus [18]): Active
- Ratio TD50/ED50 (Mus musculus [19]): 1.937
- Activity (Mus musculus [20]): inactive
- TD50 [21]: 68.7 mg/kg
- Activity (Rattus norvegicus [22]): Non-toxic
- Activity (Mus musculus [23]): inactive
- Activity (Mus musculus [24]): Non-toxic
- Activity (Mus musculus [25]): Non-toxic
- Activity (Mus musculus [26]): inactive
- Activity (Mus musculus [27]): inactive
- Activity (Mus musculus [28]): Non-toxic
- Activity (Mus musculus [29]): inactive
- Activity (Mus musculus [30]): inactive
- Activity (Mus musculus [31]): Active
- Activity (Rattus norvegicus [32]): Non-toxic
- Activity (Mus musculus [33]): inactive
- Time (Mus musculus [34]): 0.25 h

From ChEMBL document CHEMBL1921792, “Synthesis and anticonvulsant activity of trans- and cis-2-(2,6-dimethylphenoxy)-N-(2- or 4-hydroxycyclohexyl)acetamides and their amine analogs” (Bioorg Med Chem, 2011)
